Bioassay records: PubChem BioAssay, Broad Institute
Only some compounds are listed: those with a hit (about 3.1% of all), similar ones and a draw of the others.
miR122 inh: miR-122 Renilla sensor signal increase in Huh7, primary screen, miR-122 inhibitor project, cell-based, single point, plate reader; Huh7 miR-122 Renilla luciferase sensor, 48 h; neutral wells = 0, positive control = 100; activation (reporter increase), % at 12.5 µM; 0.3% of 340,000 active;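 active = mean replicate activation score at least 90 and every replicate individually at or above 90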;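 also: higher luciferase means less miR-122 activity so hits act as miR-122 inhibitors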
INS-1E GSIS act: GLuc luminescence reporter in INS-1E cells, primary screen for activators of glucose-dependent secretion of insulin. INS-1E GLuc reporter insulin secretion, 2-3 h. activation, % at 16.6 µM. 0.61% of 370,000 active. AID 743287, 2014;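 active = lowest replicate activation of at least 40%, so every replicate reaches that level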;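 also: 0% = median of neutral control wells and 100% = median of IBMX positive control wells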
Cneo AK release: Cryptococcus neoformans cell lysis inducers, primary screen, AK release luminescence, single concentration; C. neoformans lysis, adenylate kinase release luminescence, 4 h; normalised: neutral wells 0, clomiphene wells 100; lysis activity, % at 15 µM; 0.2% of 360,000 active; AID 651654, 2012;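 active = mean lysis activity across replicates of at least 80%, whatever share of replicates individually reach that level; inactive = mean lysis activity below 80%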
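Signal: Adenylate kinase release luminescence | Assay system: Log-phase Cryptococcus neoformans yeast cells | Input: Cells at 5 × 10^6 per mL | Buffer or medium: Fresh YPD growth medium | Compound: Single dose | Schedule: Static 4 h at 37 °C with compound, 1 h detection | Controls: Clomiphene | Read-out: Luminescence rise reflecting yeast cell lysis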
Ecoli rRNA inh: reduced GFP signal of wild-type E. coli, primary screen, bacterial rRNA inhibitor project, GFP/RFP fluorescence, OD600, single point | E. coli WT GFP vs humanized-ribosome RFP mutants, 24 h; stronger effect = lower value; DMSO median 0, no signal -100 | GFP signal change (wild-type ribosome), % (test concentration not listed) | 1.6% of 350,000 active | AID 720706, 2013;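 active = significant combined selectivity score with lowered wild-type GFP, culture density cut under 30%, mutant RFP and density less affected; inactive = any of these conditions unmet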
CFTR F508del cor: F508del CFTR correction, initial screen, CFBE line, single point; 0.36% of 350,000 active; activity (quench increase), % at 7.58 µM; CFBE cells, YFP halide quenching; stimulated with forskolin plus potentiator P3; % fluorescence drop versus neutral controls; AID 720511, 2013;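 active = mean added fluorescence quench of at least 8% versus neutral control, with both replicates also reaching 8%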;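 also: cells transiently co-express mutant CFTR-F508del with the halide-sensitive YFP; corrector assay measuring rescue of mutant channel to the surface after 24 h compound exposure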
Env fusion inh: inhibitors of HIV-1 Env-driven cell-cell fusion, primary screen, HeLa-JRFL effector, CEM21 target cells, luciferase; 1.1% of 360,000 active; inhibition, % at 12.3 µM;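 active = mean replicate inhibition score of at least 50 and every replicate individually at or above 50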;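 also: 0% = plate neutral controls and 100% = maraviroc near 300 nM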
The depositor's hits bear a star; . = not tested or not shown; [ ] = remark or other dose.

SMILES | miR122 inh | INS-1E GSIS act | Cneo AK release | Ecoli rRNA inh | CFTR F508del cor | Env fusion inh
O=C1CCCCC1Nc1ccc(Cl)cc1 (centres undefined) | . | -5.6 | . | -16.2 | 7.1 | 3.1
N#Cc1ccc(S(=O)(=O)N2CCCCC2c2cc(C(=O)Nc3cccc4c3CCCC4)no2)cc1 (centres undefined) | -7.9 | 13.8 | 0.3 | -4.1 | -0.8 | 59.9*
O=C(C[C@@H]1CC[C@H](NS(=O)(=O)c2ccccc2)[C@H](CO)O1)NCCN1CCCCC1 | . | -1.0 | -4.7 | 1.1 | -0.7 | -3.8[16.7 µM]
Cc1cccc(Nc2ccc([N+](=O)[O-])cc2C(=O)O)c1 | . | -13.1 | . | -5.6 | -2.6 | .
CC(=O)c1cccc(OCC(=O)Nc2ccccc2N2CCOCC2)c1 | 93.3* | 3.0 | -2.6 | . | -0.4 | .
C[C@@H]1CN(C)C(=O)c2cc(N)ccc2O[C@@H]1CN(C)S(C)(=O)=O | . | 24.7 | . | 1.6 | . | .
Nc1nc(N)c2cc(Sc3ccc(Cl)cc3)ccc2n1 | . | 186.8* | -6.8 | -52.9 | 3.3 | -1.3
Cc1noc(C)c1S(=O)(=O)N(C)C[C@H]1Oc2ccc(NC(=O)C3CCCCC3)cc2CC(=O)N([C@@H](C)CO)C[C@H]1C | 3.9[16.7 µM] | -13.5 | -2.1 | -3.7 | -2.0 | 6.2[16.7 µM]
CCn1cc(S(=O)(=O)CC(=O)Nc2cc(C)on2)c2ccccc21 | 29.7 | . | 3.6 | . | . | -44.6
COc1cc2c3nnc(-c4ccc(F)cc4)c-3cn(Cc3ccccc3F)c2cc1OC | . | 12.3 | . | 24.5 | . | 6.1
CCCC(=O)Nc1ccc2c(c1)C(=O)N(C)C[C@H](OC)[C@H](C)CN(C(=O)CC1CC1)[C@H](C)CO2 | . | -6.7 | -0.8 | 0.1 | -0.2 | 18.8[16.7 µM]
COc1ccccc1NC(=O)CN1CCSc2ccccc21 | . | 9.8 | . | -20.8* | 1.3 | 0.5
O=C(CSc1nc2ccsc2c(=O)n1Cc1ccccc1)NCc1ccco1 | 5.8 | -6.4 | -1.3 | . | . | 19.6
O=C(C[C@H]1C[C@H]2c3cc(NC(=O)NC4CCCC4)ccc3O[C@H]2[C@H](CO)O1)NC1CCCC1 | 1.3[16.7 µM] | 8.1 | -2.4 | -1.3 | -0.7 | 10.1[16.7 µM]
N#C[C@H]1[C@H](c2ccc(C#Cc3ccccc3F)cc2)[C@@H](CO)N1C(=O)C1CCOCC1 | . | 4.6 | 0.2 | 2.5 | -2.4 | 18.3[16.7 µM]
COc1ccc(NC(=O)O/N=C/c2ccccc2Cl)cc1 | . | -14.8 | . | -13.0* | -1.6 | -6.4
COc1ccccc1OCC(=O)Nc1ccc(S(=O)(=O)N2CCCC2)cc1 | -3.0 | 4.1 | 0.0 | -10.5 | 2.2 | -11.2
O=C(N[C@@H]1CC[C@H](CC(=O)N2CCOCC2)O[C@H]1CO)c1cccc(F)c1 | . | -5.8 | 1.5 | -0.4 | -2.6 | -4.9[16.7 µM]
O=C(CCN1CCCCC1)c1ccccc1 | -6.0 | -5.2 | -1.3 | 17.0 | -1.3 | .
O=C(N/N=C/c1c[nH]c2ccccc12)C1CC1c1ccccc1 (centres undefined) | . | -24.8 | . | -27.9* | 2.7 | .
CCCN1CCC2(CC1)CN(Cc1ccccc1OC)[C@H](CO)c1c2c2ccc(OC)cc2n1C | . | -1.2 | . | 2.9 | 0.5 | .
CCCc1ccc(-c2ccc(/C=C/C(=O)O)cc2)nc1 | . | -3.7 | . | -26.2* | -5.7 | 60.7*
CCc1cccc(NC(=O)C2CCN(S(=O)(=O)c3ccc4c(c3)CC(C)N4C(C)=O)CC2)c1 (centres undefined) | -3.6 | -17.1 | 0.4 | -11.3 | -0.1 | 68.0*
CCn1nnnc1NCc1ccc(OCc2c(F)cccc2Cl)c(OC)c1 | -1.3 | 42.9* | . | -5.8 | -2.2 | 13.6
O=C(CNc1ccc(F)cc1Cl)Nc1cccc(S(=O)(=O)N2CCCCC2)c1 | 14.2 | . | -3.4 | . | 2.4 | -2.8
SMILES | miR122 inh | INS-1E GSIS act | Cneo AK release | Ecoli rRNA inh | CFTR F508del cor | Env fusion inh
Cc1ccccc1N1CCN(Cc2nc(Cc3ccccc3)no2)CC1 | . | -4.4 | . | -27.9* | 1.5 | -13.2
CN(C)/C=N/C1=C(C#N)C(c2ccc(Br)cc2)c2ccc3ccccc3c2O1 (centres undefined) | 1.8 | . | 0.9 | -5.5 | -1.2 | 59.4*
Cc1c(C(=O)NCCSCc2cccc(C(F)(F)F)c2)cnn1-c1ccc(F)cc1 | -7.7 | -19.4 | 5.9 | -36.6* | 0.0 | 25.4
CCOC(=O)c1oc2ccccc2c1NC(=O)COC | 1.1 | 28.8 | 0.9 | . | . | -6.9
Cc1nc(CNS(=O)(=O)c2ccc3c(c2)CCCC3)cs1 | . | . | -1.4 | -14.0 | 1.3 | 60.4*
Cc1ccc(NC(=O)c2c(C(F)(F)F)nn(C)c2SCc2cccc(C(F)(F)F)c2)cc1C | -14.9 | . | 0.1 | . | . | 87.1*
CCC(=O)N1C[C@@H](C)[C@H](OC)CN(C)C(=O)c2cc(NC(=O)c3cc(C)on3)ccc2OC[C@H]1C | -12.5[16.7 µM] | 6.2 | . | 1.5 | 1.0 | .
Cc1cc(/C=C2\SC(=S)NC2=O)c(C)n1-c1ccc(O)cc1 | . | -1.4 | . | -24.2* | -0.6 | -49.9
C[C@@H]1CCCCO[C@H](CN(C)S(=O)(=O)c2ccc(Cl)cc2)[C@H](C)CN([C@H](C)CO)C(=O)c2cc(NC(=O)Cc3ccccc3)ccc2O1 | -5.6[16.7 µM] | -40.2 | -2.1 | 2.1 | -4.4 | 16.5[16.7 µM]
CC1C(=O)Nc2ccccc2N1C(=O)c1ccc(Cl)c(Cl)c1 (centres undefined) | -9.2 | -36.0 | -0.7 | -26.8* | -2.2 | 7.9
CCN(CC)CC(=O)N1CCCC(C(=O)c2ccccc2OC)C1 (centres undefined) | 6.4 | 8.5 | -0.8 | 12.2 | -1.9 | -0.5
C[C@@H]1CN([C@@H](C)CO)C(=O)c2cccc(NC(=O)Nc3ccccc3)c2O[C@H]1CN(C)S(=O)(=O)c1cn(C)cn1 | 17.0[16.7 µM] | 8.6 | 96.7* | 2.5 | 1.6 | 31.7[16.7 µM]
CO[C@H](CN(C)S(=O)(=O)c1cn(C)cn1)[C@H](C)CN(C(=O)Nc1ccc(C(F)(F)F)cc1)[C@H](C)CO | . | -18.4 | -3.0 | -60.9 | -1.9 | .
CN1C(=O)c2cc(NC(=O)Cc3ccccc3)ccc2OC[C@@H]2O[C@H](CC(=O)NCC3CC3)CC[C@@H]21 | 233.3*[16.7 µM] | -6.1 | -2.4 | 0.4 | 0.4 | -0.8[16.7 µM]
COc1ccc(CCNC(=O)COC(=O)CSc2ccc(C(N)=O)cc2[N+](=O)[O-])cc1OC | . | 46.0* | -0.8 | 4.5 | -4.6 | .
O=C(C[C@@H]1C[C@@H]2c3cc(NC(=O)c4ccc5c(c4)OCO5)ccc3O[C@@H]2[C@@H](CO)O1)NCc1cccc(F)c1 | -2.7[16.7 µM] | -0.6 | -16.4 | -5.1 | 1.3 | 16.4[16.7 µM]
